Source: the EternaBench riboswitch data

System: MS2 coat protein
Test: apparent Kd, MS2 coat protein; higher = weaker binding; RNA-MaP array; tryptophan 2.4 mM where present
Method in brief: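 Two titrations, one without ligand and one with constant ligand, were run with SNAP-549-labelled MS2 coat protein from 0.7 or 1.5 nM, doubling to 3 µM. The targets were designs transcribed by stalled E. coli RNA polymerase on Illumina sequencing-chip clusters, in 100 mM Tris-HCl pH 7.5, 80 mM KCl, 4 mM MgCl2, BSA, DTT, yeast tRNA and Tween-20. The apparent Kd is the median of filtered per-cluster binding-curve fits, with green signal normalised to red-channel RNA signal and control-cluster median Fmax.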

[1] = designed as: OFF switch for tryptophan, no ligand
[2] = ligand present: tryptophan, designed as: OFF switch for tryptophan
[3] = designed as: ON switch for tryptophan, no ligand
[4] = ligand present: tryptophan, designed as: ON switch for tryptophan

GUCCAAAGGUCGGCCGCCACUGUAGAGUGUGUUCUUUCACAUGAGGAUCACCCAUGUUGUUAUUAUAGGACCGGGAUUGUAGGAC
apparent Kd [1]: 20.4 nM
apparent Kd [2]: 28.1 nM

GUGUUAUGGUCGGCCGCCACUCUGACAUGAGGAUCACCCAUGUUGUACAUGAGGAUCACCCAUGUGAGGACCGGGACACGUGCGA
apparent Kd [1]: 401 nM
apparent Kd [2]: 442 nM

GUUUAAAGGUCGGCCGCCACUGUAGGAUGUGUUCUUUCACAUGAGGAUCACCCAUGUUGUUAUUAUAGGACCGGGAUUUUAGGAC
apparent Kd [1]: 27.1 nM
apparent Kd [2]: 22.4 nM

GUUUUGGGAUCGGCCGCCACUACAUGAGGAUCACCCAUGUGGACAAAUAGGGUUUUUAAGCUCGGUAGGACCGGGAUUCGAACAU
apparent Kd [1]: 18.1 nM
apparent Kd [2]: 67.5 nM

UACAUGAGGAUCACCCAUGUAUUGCCGGUACGAGGACCGGUACGGCCGCCACUCGGAGCAUGAGGAUCACCCAUGUGCUGCUAUG
apparent Kd [3]: 66.2 nM
apparent Kd [4]: 51.8 nM

UAUAUAUAUCACGAACUGUGGUGUAUGUCUCGAGGACCGGUACGGCCGCCACUCGCGCGGCCUCACAUGAGGAUCACCCAUGUCC
apparent Kd [1]: 89.2 nM
apparent Kd [2]: 113 nM

UAUCUACAUGAAUAGGUUAUUCGAUUAUUUCGAGGACCGGUACGGCCGCCACUCGUUAACAUAUACAUGAGGAUCACCCAUGUUA
apparent Kd [3]: 16.9 nM
apparent Kd [4]: 15.9 nM

UCGUUAUGGUCGGCCGCCACUCGCGGAGAGCAUAGCUCAAACAUGAGGAUCACCCAUGUAUCAUGGAGGACCGGGACCAUAACGU
apparent Kd [3]: 31.9 nM
apparent Kd [4]: 14 nM

UCGUUUUAGUCGGCCGCCACUGUAUGCAUGUUUAACAUGAGGAUCACCCAUGUCCCGUACUAUAACAGGACCGGGACGUAAUAGA
apparent Kd [3]: 168 nM
apparent Kd [4]: 100 nM

UGAUACCAGUCGGCCGCCACUACAUGAGGAUCACCCAUGUAUCCUCAACUGCUAGAUACUAGCAGUAGGACCGGGACUGGUAUCU
apparent Kd [1]: 307 nM
apparent Kd [2]: 1150 nM

UGUCAUGGAAACAUGACUGGUUCUACCGGUCGAGGACCGGUACGGCCGCCACUCGAUUGGUGGCACAUGAGGAUCACCCAUGUUA
apparent Kd [3]: 28.2 nM
apparent Kd [4]: 30 nM

UGUGUGUGACCAGGAAAUGGUCACACACAGCGAGGACCGGUACGGCCGCCACUCGGCCGUACAUGAGGAUCACCCAUGUCGGGUA
apparent Kd [3]: 674 nM
apparent Kd [4]: 741 nM

UUAGUAACGACGGCCGCCACUGGAUAUGAACAUGAGGAUCACCCAUGUAGAGAUCCUAGAAUAAACAGGACCGGGUCUGAUAAUA
apparent Kd [1]: 17.2 nM
apparent Kd [2]: 53.4 nM

UUCACAUGAUCUGAAUAUACAGAAAAGAAACGAGGACCGGUACGGCCGCCACUCGUGCCGGAAACAUGAGGAUCACCCAUGUGUU
apparent Kd [1]: 24.2 nM
apparent Kd [2]: 22 nM

UUGUGGCGCUCGGCCGCCACUCCGACAUGAGGAUCACCCAUGUUCUACAUGAGGAUCACCCAUGUGAGGACCGGGAGACACUUCC
apparent Kd [1]: 104 nM
apparent Kd [2]: 103 nM

UUUAUUAUUGACUCGUUAUUGUUUUUGGAUCGAGGACCGGUACGGCCGCCACUCGUGAUAUACAUGAGGAUCACCCAUGUUAGCA
apparent Kd [3]: 14.9 nM
apparent Kd [4]: 12.8 nM
